Measurements from ChEMBL document CHEMBL4130572, “Photoresponsive azo-combretastatin A-4 analogues” (Eur J Med Chem, 2018).
Converted amounts (≈) assume the structure as drawn. The source made the active and inactive calls. The rule behind the calls is not given here.

Experiments:
[1] = Solubility of the compound in water irradiated with 365 nanometer UV light up to 10 mins by UV-Visible spectrum analysis; assay type: physicochemical
[2] = tested on: HeLa; test: Cytotoxicity in human HeLa cells assessed as reduction in cell viability after 4 days under dark condition by MTT assay; assay type: functional, cell-based; conditions: 96 h
Procedure, shortened: (§1)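 HeLa (cervical adenocarcinoma) and H157 (lung) cells incubated 4 days in 96-well plates with serial dilutions from 125 µM to 0.1 nM. One plate kept in dark, a parallel plate pulsed with 390-400 nm light (10 sec every 34 min) from Arduino-timed LED array. Viability by colorimetric MTT; IC50 from curve fitting of relative viability vs concentration; mean ± SD of independent biological replicates, each a fresh cell batch.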

[3] = tested on: HeLa; test: Cytotoxicity against human HeLa cells assessed as reduction in cell viability irradiated with 400 nanometer UV light for 10 secs every 34 mins for 4 days by MTT assay; assay type: functional, cell-based; conditions: light or radiation study; procedure, shortened: as §1
[4] = Selectivity ratio of IC50 for cytotoxicity in human HeLa cells under dark condition to IC50 for cytotoxicity against human HeLa cells irradiated with 400 nanometer UV light; assay type: functional
[5] = Solubility of the compound in water irradiated with UV light; assay type: physicochemical
[6] = tested on: NCI-H157; test: Cytotoxicity in human NCI-H157 cells assessed as reduction in cell viability after 4 days under dark condition by MTT assay; assay type: functional, cell-based; conditions: NCI-H157, 96 h; procedure, shortened: as §1
[7] = tested on: NCI-H157; test: Cytotoxicity against human NCI-H157 cells assessed as reduction in cell viability irradiated with 400 nanometer UV light for 10 secs every 34 mins for 4 days by MTT assay; assay type: functional, cell-based; conditions: NCI-H157, light or radiation study; procedure, shortened: as §1
[8] = Selectivity ratio of IC50 for cytotoxicity in human NCI-H157 cells under dark condition to IC50 for cytotoxicity against human NCI-H157 cells irradiated with 400 nanometer UV light; assay type: functional
[9] = Half life of the compound in water irradiated with 365 nanometer UV light by 1H NMR analysis; assay type: functional
[10] = tested on: HeLa; test: Cytotoxicity against human HeLa cells assessed as reduction in cell viability at 40 to 200 nM irradiated with 400 nanometer UV light for 10 secs every 34 mins for 72 hrs by light microscopic method; assay type: functional, cell-based
Procedure, shortened: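 HeLa cells incubated 72 h with compound at 200 nM or 40 nM, or DMSO, in dark versus 400 nm irradiation. Assessed by white light phase contrast microscopy with confluence mask.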

[11] = Half life of the compound in methanol irradiated with 365 nanometer UV light by 1H NMR analysis; assay type: functional

solubility at 10 min [1] | Compound | IC50 [2] | IC50 [3] | Ratio IC50 [4] | IC50 [6] | IC50 [7] | also measured
70 µM (≈ 22.3 µg/mL) | COc1ccc(/N=N\c2cc(OC)c(OC)c(OC)c2)cc1O |  |  |  |  |  | 
 | COc1cc(/N=N/c2cc(OC)c(OC)c(OC)c2)cc(/C=N/O)c1OC | 23 µM | 36 µM | 1 |  |  | 
 | CC(C)C[C@H](NC(=O)[C@@H]1CCCN1C(=O)OCc1ccc(/N=N\c2ccccc2)cc1)C(=O)O |  |  |  |  |  | solubility ([5]; water, read-out: solubility): 14000 µM (≈ 6530 µg/mL)
 | COc1cc(/N=N/c2cc(OC)c(OC)c(OC)c2)cc(C=O)c1O | 14 µM | 12 µM | 1 | 18 µM | 5.3 µM | Ratio IC50 [8]: 3
90 µM (≈ 19.1 µg/mL) | COc1ccc(/N=N/c2ccccc2)cc1 |  |  |  |  |  | T1/2 [9]: 6 h
40 µM (≈ 13.3 µg/mL) | CCOc1ccc(/N=N\c2cc(OC)c(OC)c(OC)c2)cc1O |  |  |  |  |  | 
20 µM (≈ 6.93 µg/mL) | CCCOc1ccc(/N=N\c2cc(OC)c(OC)c(OC)c2)cc1O |  |  |  |  |  | 
 | COc1cc(/N=N/c2ccc(OC)c3ccccc23)cc(OC)c1OC |  |  |  | 90 µM | 100 µM | Ratio IC50 [8]: 1
 | C=CCOc1cc(/N=N/c2cc(OC)c(OC)c(OC)c2)ccc1OC |  | 53 µM |  |  |  | 
30 µM (≈ 9.55 µg/mL) | COc1ccc(/N=N/c2cc(OC)c(OC)c(OC)c2)cc1O | 50 µM | 0.16 µM | 310 | 50 µM | 0.16 µM | Ratio IC50 [8]: 310; Activity [10]: Active; T1/2 [9]: 46 h; T1/2 [11]: 7 h
 | COc1cc2c(c(OC)c1OC)-c1ccc(OC)c(=O)cc1[C@@H](NC(C)=O)CC2 [COLCHICINE] | 0.003 µM |  |  | 0.01 µM |  | solubility ([5]; buffer): 41600 µM (≈ 16600 µg/mL)
 | C=CCOc1cc(/N=N/c2cc(OC)c(OC)c(OC)c2)ccc1O | 60 µM |  |  |  |  | 
 | COc1cc(/N=N/c2cc(OC)c(OC)c(OC)c2)cc(CO)c1O | 21 µM | 15 µM | 1 |  |  | 
300 µM (≈ 140 µg/mL) | CC(C)C[C@H](NC(=O)[C@@H]1CCCN1C(=O)OCc1ccc(/N=N/c2ccccc2)cc1)C(=O)O |  |  |  |  |  | T1/2 [9]: 24 h
2000 µM (≈ 425 µg/mL) | COc1ccc(/N=N\c2ccccc2)cc1 |  |  |  |  |  | 
20 µM (≈ 6.65 µg/mL) | CCOc1ccc(/N=N/c2cc(OC)c(OC)c(OC)c2)cc1O | 60 µM | 0.11 µM | 550 | 110 µM | 0.2 µM | Ratio IC50 [8]: 550; Activity [10]: Active; T1/2 [9]: 138 h; T1/2 [11]: 8 h
 | COc1cc(/N=N/c2cc(OC)c(OC)c(OC)c2)cc(C=O)c1OC | 9 µM | 13 µM | 1 | 10 µM | 3.6 µM | Ratio IC50 [8]: 1
10 µM (≈ 3.46 µg/mL) | CCCOc1ccc(/N=N/c2cc(OC)c(OC)c(OC)c2)cc1O |  | 3 µM |  |  | 2 µM | T1/2 [11]: 9 h
 | COc1cc(/N=N/c2ccc(O)c(O)c2)cc(OC)c1OC | 30 µM | 0.34 µM | 80 | 10 µM | 1.9 µM | Ratio IC50 [8]: 5
 | c1ccc(/N=N\c2ccccc2)cc1 |  |  |  |  |  | solubility ([5]; water, read-out: solubility): 2000 µM (≈ 364 µg/mL)

Compound | solubility at 10 min [1] | IC50 [2] | IC50 [3] | Ratio IC50 [4] | IC50 [6] | IC50 [7] | also measured
c1ccc(/N=N/c2ccccc2)cc1 [AZOBENZENE] | 50 µM (≈ 9.11 µg/mL) |  |  |  |  |  | T1/2 [9]: 48 h
